The values that follow come from ChEMBL document CHEMBL1250434, “A novel achiral seco-cyclopropylpyrido[e]indolone (CPyI) analog of CC-1065 and the duocarmycins: synthesis, DNA interactions, in vivo anticancer and anti-parasitic evaluation” (Bioorg Med Chem, 2010).

Where only a bound is given, the exact number is not on record here.

Series [1] has as its system CAKI-1. Kind of series: Cytotoxicity against human Caki1 cells after 48 hrs by sulforhodamine B assay. The class given is functional. The conditions noted are these: CAKI-1, 48 h, read-out: pLC50 (the source's name) (converted). In outline: (§1)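 NCI human cancer cell line panel. Continuous 48 h drug exposure, viability by sulforhodamine B. GI50, TGI and LC50 derived from dose–response curves.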

Series [2] concerns 786-0. Kind of series: Cytotoxicity against human 786-0 cells after 48 hrs by sulforhodamine B assay. The series is classed as functional. Conditions: 786-0, 48 h, read-out: pLC50 (the source's name) (converted). The method, boiled down:
as §1
(In general: The SRB assay estimates cell density from bound dye.)

Series [3] has as its system Mus musculus. Kind of series: Toxicity in mouse B16F0 cells xenografted C57/BL/6J mouse assessed as reduction of body weight at 10 mg/kg, ip administered on day 1, 5, and 9 measured after 21 days. The series is classed as organism-based. Details: dose 10 mg/kg, route intraperitoneal. Conditions: in vivo, 504 h. The method, boiled down: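 Female C57/BL/6J mice, 5–7 weeks old, 8 per group, carrying sc B16-F0 flank tumours implanted day 0. Dosed 10 mg/kg ip in 1:2 PET/5% glucose on days 1, 5 and 9; vehicle-treated controls on the same schedule. Body weights recorded every other day.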

For series [4], the system named is NCI-H322M. Kind of series: Cytotoxicity against human NCI-H322M cells after 48 hrs by sulforhodamine B assay. The conditions noted are these: read-out: pLC50 (the source's name) (converted). The series is classed as functional. The method, boiled down: as §1
For series [5], the system named is OVCAR-8. Kind of series: Cytotoxicity against human OVCAR8 cells after 48 hrs by sulforhodamine B assay. Conditions: OVCAR-8, 48 h, read-out: pLC50 (the source's name) (converted). The series is classed as functional. In outline:
as §1

The subject of series [6] is Nucleic Acid. Kind of series: Binding affinity to pUC18 DNA assessed as DNA alkylating activity after 5 hrs by thermal cleavage assay. The class given is nucleic-acid assay. Conditions: Escherichia coli. The method, boiled down: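 PCR probe from the 749–956 region of pUC18. DNA precipitated and lyophilised, then heated at 90 °C for 30 min in sodium citrate buffer (pH 7.2) to cleave at alkylated adenines. Fragments resolved by electrophoresis.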

In series [7] the test system is SK-OV-3. Kind of series: Cytotoxicity against human SKOV3 cells after 48 hrs by sulforhodamine B assay. The series is classed as functional. The conditions noted are these: SK-OV-3, 48 h, read-out: pLC50 (the source's name) (converted). The method, boiled down: as §1
Series [8] deals with HOP-92. Kind of series: Cytotoxicity against human HOP92 cells after 48 hrs by sulforhodamine B assay. The class given is functional. The conditions noted are these: HOP-92, 48 h, read-out: pLC50 (the source's name) (converted). The method, boiled down: as §1
Series [9] concerns EKVX. Kind of series: Cytotoxicity against human EKVX cells after 48 hrs by sulforhodamine B assay. The series is classed as functional. The conditions noted are these: read-out: pLC50 (the source's name) (converted). In outline:
as §1

Series [10] relates to Leishmania donovani. Kind of series: Antimicrobial activity against promastigotes of Leishmania donovani assessed as inhibition of cell proliferation after 72 hrs by alamar blue assay. The class given is functional, organism-based. The method, boiled down: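 Promastigotes at 5 × 10^4 cells/well in DME-L medium with 10% heat-inactivated FBS, hemin, xanthine and penicillin-streptomycin. Exposed to 0.03 nM to 64 µM compound for 72 h at 26 °C. Alamar blue added, incubated 15 h, dye reduction read by fluorescence ex 530/em 590 nm.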
Background: Resazurin is reduced to fluorescent resorufin, in cell work by metabolically active cells.

Series [11] concerns SF-539. Kind of series: Cytotoxicity against human SF539 cells after 48 hrs by sulforhodamine B assay. The series is classed as functional. The conditions noted are these: SF-539, 48 h, read-out: pLC50 (the source's name) (converted). In outline: as §1
Series [12] can be described thus: Cytotoxicity against human Hs 578T cells after 48 hrs by sulforhodamine B assay. The conditions noted are these: read-out: pLC50 (the source's name) (converted). The class given is functional. In outline: as §1
For series [13], the system named is SF-268. Kind of series: Cytotoxicity against human SF268 cells after 48 hrs by sulforhodamine B assay. The class given is functional. The conditions noted are these: SF-268, 48 h, read-out: pLC50 (the source's name) (converted). In outline: as §1
Series [14] concerns Plasmodium falciparum. Kind of series: Antimicrobial activity against Plasmodium falciparum infected in human erythrocytes assessed as growth inhibition. The series is classed as functional, organism-based. The method, boiled down:
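P. falciparum grown in human erythrocytes at 3–5% hematocrit in complete medium. In vitro growth assay at six concentrations, in triplicate, in three independent experiments.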

Series [15] can be described thus: Antitumor activity against mouse B16F0 cells xenografted in C57/BL/6J mouse assessed as […] at 10 mg/kg, ip administered on day 1, 5, and 9 measured after 21 days. The series is classed as functional. Conditions: route intraperitoneal. The method, boiled down: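 Female C57/BL/6J mice, 5–7 weeks old, 8 per group. Given 200,000 cultured B16-F0 cells (PBS-washed, not mouse-passaged) sc in the left flank on day 0. Dosed 10 mg/kg ip in 1:2 PET/5% glucose on days 1, 5 and 9; controls received vehicle. Tumours measured by caliper about every other day. Volume = length × width². Measurements stopped when 50% of the group had died.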

In series [16] the test system is IGROV-1. Kind of series: Cytotoxicity against human IGROV1 cells after 48 hrs by sulforhodamine B assay. The series is classed as functional. The conditions noted are these: IGROV-1, 48 h, read-out: pLC50 (the source's name) (converted). The method, boiled down:
as §1

Series [17] deals with SK-MEL-2. Kind of series: Cytotoxicity against human SK-MEL-2 cells after 48 hrs by sulforhodamine B assay. The series is classed as functional. Conditions: SK-MEL-2, 48 h, read-out: pLC50 (the source's name) (converted). In outline: as §1
Series [18] concerns SNB-75. Kind of series: Cytotoxicity against human SNB75 cells after 48 hrs by sulforhodamine B assay. Conditions: SNB-75, 48 h, read-out: pLC50 (the source's name) (converted). The class given is functional. In outline:
as §1

For series [19], the system named is T47D. Kind of series: Cytotoxicity against human T47D cells after 48 hrs by sulforhodamine B assay. The series is classed as functional. Conditions: read-out: pLC50 (the source's name) (converted). In outline:
as §1

For series [20], the system named is M14. Kind of series: Cytotoxicity against human M14 cells after 48 hrs by sulforhodamine B assay. The class given is functional. The conditions noted are these: M14, 48 h, read-out: pLC50 (the source's name) (converted). In outline:
as §1

The subject of series [21] is CCRF-CEM. Kind of series: Cytotoxicity against human CCRF-CEM cells after 48 hrs by sulforhodamine B assay. The class given is functional. The conditions noted are these: read-out: pLC50 (the source's name) (converted). The method, boiled down:
as §1

Series [22] concerns KM12. Kind of series: Cytotoxicity against human KM12 cells after 48 hrs by sulforhodamine B assay. The series is classed as functional. The conditions noted are these: KM12, 48 h, read-out: pLC50 (the source's name) (converted). In outline: as §1
For series [23], the system named is COLO 205. Kind of series: Cytotoxicity against human COLO205 cells after 48 hrs by sulforhodamine B assay. The class given is functional. The conditions noted are these: COLO 205, 48 h, read-out: pLC50 (the source's name) (converted). In outline: as §1
In series [24] the test system is SK-MEL-28. Kind of series: Cytotoxicity against human SK-MEL-28 cells after 48 hrs by sulforhodamine B assay. The conditions noted are these: SK-MEL-28, 48 h, read-out: pLC50 (the source's name) (converted). The series is classed as functional. In outline:
as §1

Take `COc1cc2cc(C(=O)Nc3cc(O)c4ncc(C)cc4c3CCCl)[nH]c2c(OC)c1OC`: the CC50 in series [1] is 1550 nM; in series [2], 135 nM; in series [4] it was 123 nM; in series [5], 275 nM; in [7], greater than 100000 nM; in series [8], 28200 nM. Besides, the CC50 in [9] was 3020 nM; in series [11], 151 nM; in [12], greater than 100000 nM; in series [13], greater than 100000 nM; in series [16], greater than 100000 nM; in series [17], greater than 100000 nM. Also, the CC50 in series [18] is 11.5 nM; in series [19] it was greater than 100000 nM; in [20], less than 10 nM; in [21], greater than 100000 nM; in [22] it was 191 nM; in [23], greater than 100000 nM. Besides, the CC50 in series [24] was greater than 100000 nM. Moreover, the Activity result was “Non-toxic” in series [3], “Dose-dependent effect” in [6] and 2000 mm3 in series [15]. For the same compound, the figures for the IC50 in series [10] and in series [14] were 340 nM and 1.8 nM, respectively.

The IC50 is the concentration at which inhibition is half-maximal.
